Assay results from ChEMBL document CHEMBL1150326 (Bioorg Med Chem, 2008).
Active and inactive are the calls of the source. The rule behind the calls is not given here.

Legend:
HCT-116 = experiment: Cytotoxicity against human HCT116 cells after 72 hrs by SRB assay; assay type: functional, cell-based; details: HCT-116, 72 h
Procedure, shortened: (§1)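 Solid tumour cells (breast MX-1, colon HCT116) exposed for 72 h. Growth measured by SRB assay. IC50 obtained by median-effect plot from six or seven concentrations, in duplicate or triplicate.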

MX1 [1] = experiment: Cytotoxicity against human MX1 cells after 72 hrs by SRB assay; assay type: functional, cell-based; details: MX1, 72 h; procedure, shortened: as §1
CCRF-CEM [2] = experiment: Cytotoxicity against human CCRF-CEM cells after 72 hrs by XTT assay; assay type: functional, cell-based
Procedure, shortened: (§2)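 Leukaemic CCRF-CEM cells and their taxol- and vinblastine-resistant sublines exposed for 72 h. XTT assay read at 450 and 630 nm after 6 h with phenazine methosulfate-XTT at 37 °C. IC50 obtained by the median-effect principle from six or seven concentrations, in duplicate or triplicate.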

CCRF-CEM [3] = experiment: Cytotoxicity against taxol-resistant human CCRF-CEM cells after 72 hrs by XTT assay; assay type: functional, cell-based; procedure, shortened: as §2
CCRF-CEM [4] = experiment: Selectivity ratio of IC50 for taxol-resistant human CCRF-CEM cells to IC50 for human CCRF-CEM cells; assay type: functional
Procedure, shortened: (§3)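 Fold resistance: IC50 in the taxol- or vinblastine-resistant CCRF-CEM subline divided by the IC50 in parent CCRF-CEM.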

CCRF-CEM [5] = experiment: Cytotoxicity against vinblastine-resistant human CCRF-CEM cells after 72 hrs by XTT assay; assay type: functional, cell-based; procedure, shortened: as §2
CCRF-CEM [6] = experiment: Selectivity ratio of IC50 for vinblastine-resistant human CCRF-CEM cells to IC50 for human CCRF-CEM cells; assay type: functional; procedure, shortened: as §3
NCI-H1299 [7] = experiment: Induction of DNA interstrand cross linking in 20 Gy irradiated human H1299 cells at 200 uM after 1 hr by comet assay; assay type: functional
Procedure, shortened: (§4)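 H1299 cells (2 × 10^5) plated and grown for 32 h at 37 °C in 5% CO2, then drug-treated for 1 h. Cells given 20 Gy irradiation and embedded in 1.2% low-melting agarose for a modified comet assay under subdued light. Tail moment scored in 100 cells. Cross-linking % = [1 − (TMdi−TMcu)/(TMci−TMcu)] × 100. Three experiments, mean ± SD.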

Mus musculus [8] = experiment: Toxicity against human MX1 cells xenografted mouse assessed as body weight loss at 75 mg/kg, iv administered in Q2D x 8 schedule; assay type: organism-based; design: dose 75 mg/kg, route intravenous; details: in vivo
MX1 [9] = experiment: Antitumor activity in human MX1 cells xenografted mouse assessed as complete tumor remission at 75 mg/kg, iv administered in Q2D x 8 schedule; assay type: functional, organism-based; design: dose 75 mg/kg
MX1 [10] = experiment: Antitumor activity in human MX1 cells xenografted mouse assessed as complete tumor remission at 30 mg/kg, iv administered in Q2D x 5 schedule; assay type: functional, organism-based; design: dose 30 mg/kg
[11] = Chemical stability assessed as half life at 1 mg in DMSO/Tween 80/normal saline solution; assay type: physicochemical
Procedure, shortened: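 1 mg of compound held in i.v. vehicle (DMSO/Tween 80/normal saline, 0.5:0.4:1.6 v/v/v). Degradation followed by silica TLC (CHCl3/MeOH 10:1) and confirmed by reversed-phase HPLC.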

Mus musculus [12] = experiment: Toxicity against human MX1 cells xenografted mouse assessed as body weight loss at 30 mg/kg, iv administered in Q2D x 5 schedule; assay type: organism-based; design: dose 30 mg/kg, route intravenous; details: in vivo
Procedure, shortened: (§5)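 Nude nu/nu male mice (8 weeks or older, 22 g or more) carrying xenografts, given i.v. tail-vein injections in DMSO/Tween 80/saline vehicle, n = 3. Host toxicity taken as body weight change from the initial pretreatment weight, tracked through and after dosing.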

[13] = Stability in mouse assessed as half life; assay type: ADME, organism-based; details: in vivo
U-87 MG = experiment: Antitumor activity in human U87 MG cells xenografted mouse at 100 mg/kg, iv administered in Q2D x 5 schedule; assay type: functional, organism-based; design: dose 100 mg/kg; details: U-87MG ATCC
MX1 [14] = experiment: Antitumor activity in human MX1 cells xenografted mouse assessed as complete tumor remission at 100 mg/kg, iv administered in Q2D x 5 schedule; assay type: functional, organism-based; design: dose 100 mg/kg
[15] = Cytotoxicity against human H1299 cells; assay type: functional, cell-based; details: NCI-H1299
[16] = Stability in rat plasma assessed as half life at 5 ug/mL by HPLC; assay type: ADME, cell-free
Procedure, shortened: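 Rat plasma (100 µL, 5 µg/mL compound) deproteinised with acetonitrile (1:2), centrifuged at 10,000 g for 10 min and filtered. Analysed by HPLC on methanol:10 mM NaH2PO4 (60:40, pH 3.0) at 0.8 mL/min, UV 266 nm, quantified by peak area. Detection limit 20 ng/mL; n = 4.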

NCI-H1299 [17] = experiment: Induction of DNA interstrand cross linking in 20 Gy irradiated human H1299 cells at 10 uM after 1 hr by comet assay; assay type: functional; procedure, shortened: as §4
Mus musculus [18] = experiment: Toxicity against human U87 MG cells xenografted mouse assessed as body weight loss at 100 mg/kg, iv administered in Q2D x 5 schedule; assay type: organism-based, U-87MG ATCC; design: dose 100 mg/kg, route intravenous; details: in vivo; procedure, shortened: as §5
Mus musculus [19] = experiment: Toxicity against human MX1 cells xenografted mouse assessed as body weight loss at 100 mg/kg, iv administered in Q2D x 5 schedule; assay type: organism-based; design: dose 100 mg/kg, route intravenous; details: in vivo; procedure, shortened: as §5
Mus musculus [20] = experiment: Toxicity against human MX1 cells xenografted mouse assessed as body weight loss at 50 mg/kg, iv administered in Q2D x 8 schedule; assay type: organism-based; design: dose 50 mg/kg, route intravenous; details: in vivo; procedure, shortened: as §5
MX1 [21] = experiment: Antitumor activity in human MX1 cells xenografted mouse assessed as complete tumor remission at 50 mg/kg, iv administered in Q2D x 8 schedule; assay type: functional, organism-based; design: dose 50 mg/kg
MX1 [22] = experiment: Antitumor activity in human MX1 cells xenografted mouse assessed as complete tumor suppression at 50 mg/kg, iv administered in Q2D x 8 schedule; assay type: functional, organism-based; design: dose 50 mg/kg

Structure (SMILES)	IC50 (HCT-116) [nM]	IC50 (MX1 [1]) [nM]	IC50 (CCRF-CEM [2]) [nM]	IC50 (CCRF-CEM [3]) [nM]	Ratio IC50 (CCRF-CEM [4])	IC50 (CCRF-CEM [5]) [nM]	Ratio IC50 (CCRF-CEM [6])	further results
CC[C@]1(O)C[C@@H]2CN(CCc3c([nH]c4ccccc34)[C@@](C(=O)OC)(c3cc4c(cc3OC)N(C)[C@H]3[C@@](O)(C(=O)OC)[C@H](OC(C)=O)[C@]5(CC)C=CCN6CC[C@]43[C@@H]65)C2)C1 [VINBLASTINE]	1.8	2.9	–	–	–	–	–	–
COc1cc(NC(=O)Nc2ccc(N(CCCl)CCCl)cc2)cc(Nc2c3ccccc3nc3c(C(=O)NCCN(C)C)cccc23)c1	110	638	13.2	30.2	2.29	951	72	–
Cc1ccc(NC(=O)Nc2ccc(N(CCCl)CCCl)cc2)cc1Nc1c2cccc(C)c2nc2c(C(=O)NCCN(C)C)cccc12	60	60.1	11.9	176	14.7	303	25.4	–
Cc1ccc(NC(=O)Nc2ccc(N(CCCl)CCCl)cc2)cc1Nc1c2ccccc2nc2c(C)cccc12	158	589	11.4	23	2.02	24.5	2.15	–
COc1ccc(NC(=O)Nc2ccc(N(CCCl)CCCl)cc2)cc1Nc1c2ccccc2nc2c(C)cccc12	571	1810	29.7	57.4	1.93	30.6	1.3	–
COc1cc(NC(=O)Nc2ccc(N(CCCl)CCCl)cc2)cc(Nc2c3ccccc3nc3ccccc23)c1	496	1110	37.5	50.4	1.34	54.8	1.46	–
COc1ccc(Nc2c3ccccc3nc3c(C)cccc23)cc1NC(=O)Nc1ccc(N(CCCl)CCCl)cc1	74.9	367	9.2	11.5	1.25	24.6	2.76	–
N[C@@H](Cc1ccc(N(CCCl)CCCl)cc1)C(=O)O [MELPHALAN]	–	–	–	–	–	–	–	Activity (NCI-H1299 [7]): 47.3%
Cc1cc(NC(=O)Nc2ccc(N(CCCl)CCCl)cc2)cc(Nc2c3ccccc3nc3ccccc23)c1	816	529	141	384	2.72	593	4.2	Activity (Mus musculus [8]): 10%; Activity (MX1 [9]): Active
Cc1cccc2c(Nc3cc(CO)cc(NC(=O)Nc4ccc(N(CCCl)CCCl)cc4)c3)c3ccccc3nc12	263	125	31.1	394	12.7	1790	57.5	Activity (MX1 [10]): Active; half-life [11]: 59 days; Activity (Mus musculus [12]): 10%
COc1ccc(NC(=O)Nc2ccc(N(CCCl)CCCl)cc2)cc1Nc1c2ccccc2nc2ccccc12	188	591	44.2	58.8	1.33	54.8	1.24	–
Cc1ccc(Nc2c3ccccc3nc3ccccc23)cc1NC(=O)Nc1ccc(N(CCCl)CCCl)cc1	264	584	16.7	34.7	2.08	33.4	2	–
OCc1cc(Nc2c3ccccc3nc3ccccc23)cc(OCCN(CCCl)CCCl)c1	6.5	–	3.33	3.2	0.96	12.8	3.84	half-life [13]: < 0.0174 days
Cc1ccc(Nc2c3ccccc3nc3c(C)cccc23)cc1NC(=O)Nc1ccc(N(CCCl)CCCl)cc1	437	240	77.8	91.8	1.18	128	1.64	Activity (U-87 MG): Active; half-life [11]: 55 days; Activity (MX1 [14]): Active; IC50 [15]: 510 nM; half-life at 5 ug/mL [16]: 2.26 days; Activity (NCI-H1299 [17]): 39.2%; Activity (Mus musculus [18]): 15%; Activity (Mus musculus [19]): 10%
COc1ccc(Nc2c3ccccc3nc3ccccc23)cc1NC(=O)Nc1ccc(N(CCCl)CCCl)cc1	256	1200	7.7	33.8	4.39	54.9	7.13	–
O=C(Nc1ccc(N(CCCl)CCCl)cc1)Nc1c2ccccc2nc2ccccc12	900	810	229	385	1.68	378	1.65	–
COc1cc(NC(=O)Nc2ccc(N(CCCl)CCCl)cc2)cc(Nc2c3ccccc3nc3c(C)cccc23)c1	242	868	29.6	49.8	1.68	43.3	1.46	–
O=C(Nc1ccc(N(CCCl)CCCl)cc1)Nc1cc(CO)cc(Nc2c3ccccc3nc3ccccc23)c1	216	369	–	17200	304	–	–	Activity (Mus musculus [20]): 10%; half-life [11]: 55 days; Activity (MX1 [21]): inactive; Activity (MX1 [22]): Active
CC(=O)O[C@H]1C(=O)[C@@]2(C)[C@H]([C@H](OC(=O)c3ccccc3)[C@]3(O)C[C@H](OC(=O)[C@H](O)[C@@H](NC(=O)c4ccccc4)c4ccccc4)C(C)=C1C3(C)C)[C@]1(OC(C)=O)CO[C@@H]1C[C@@H]2O [PACLITAXEL]	1.3	35	1.3	–	330	1270	980	–
